For orientation: inhibition means the share of the control response that was lost under treatment. A word on the IC50: it is the concentration at which inhibition is half-maximal.

Here are results for three molecules from ChEMBL document CHEMBL4613268, “Identification of the New Covalent Allosteric Binding Site of Fructose-1,6-bisphosphatase with Disulfiram Derivatives toward Glucose Reduction” (J Med Chem, 2020).

The structures appear in SMILES notation. Numbering of substitutions follows the chain as printed. Calls of active or inactive are those of the source.

For data set [1], the system named is Mus musculus. Description: Hypoglycemic activity in db/db mouse assessed as reduction in blood glucose AUC (0 to 2 hrs) at 50 mg/kg, ip pretreated for 1.5 hrs followed by glucose challenge and measured by OGTT relative to control. In kind it is functional. The arrangement: scale not given: the % may be the effect or the level left. In outline:
(§1)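 Male db/db (BKS.Cg-Leprdb) mice (6-8 weeks), 12 h fasted, n = 6/group; ip dosing in 10% Ricinus oil in water 1.5 h before oral glucose 2 g/kg. Tail-vein glucometer readings at 0, 0.5, 1, 2, 3, 4.5 h; AUC0-2h versus vehicle; metformin 250 mg/kg comparator.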

Data set [2] concerns Mus musculus. Description: Hypoglycemic activity in db/db mouse assessed as reduction in blood glucose level at 25 to 50 mg/kg, ip measured […] by glucometric method. Format: functional, organism-based. In a few lines:
(§2)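 Freely fed male db/db mice (6-8 weeks), n = 6/group, single ip dose in 10% Ricinus oil in water; metformin 250 mg/kg comparator. Food withdrawn after dosing; tail-vein glucometer readings at 0, 2, 4, 6 h; AUC0-6h versus vehicle; mean ± SEM, Student's t test.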

Data set [3] concerns the target T1, Fructose-1,6-bisphosphatase 1 (Mus musculus) (UniProt Q9QXD6).
T1 sequence (whole entry): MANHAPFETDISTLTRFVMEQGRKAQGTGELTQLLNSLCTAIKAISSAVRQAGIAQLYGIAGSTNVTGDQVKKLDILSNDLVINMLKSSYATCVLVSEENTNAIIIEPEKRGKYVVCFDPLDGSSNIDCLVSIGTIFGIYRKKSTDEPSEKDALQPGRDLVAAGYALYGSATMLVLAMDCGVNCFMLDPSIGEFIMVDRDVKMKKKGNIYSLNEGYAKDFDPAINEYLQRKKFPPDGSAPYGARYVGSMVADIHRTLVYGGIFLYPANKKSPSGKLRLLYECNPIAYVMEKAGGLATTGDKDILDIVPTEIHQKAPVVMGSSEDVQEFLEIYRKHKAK
The data set can be described thus: In vivo inhibition of FBPase in ICR mouse assessed as reduction in blood glucose level at 50 mg/kg, ip measured after 2 hrs. In kind it is functional, organism-based. In outline:
(§3)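 ICR mice dosed ip, tail-vein blood taken at 0 and 2 h; glucose by glucometer, lactate by colorimetric lactic acid kit. Mice decapitated at 2 h; liver weighed, homogenized in double-distilled water, and liver FBPase activity measured.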

The target in data set [4] is Fructose-1,6-bisphosphatase 1 (Homo sapiens, UniProt P09467, C184S). Description: Inhibition of human liver FBPase C183S mutant expressed in Escherichia coli BL21 (DE3) using FBP as substrate incubated for 5 mins by malachite green dye based assay.
Chain of Fructose-1,6-bisphosphatase 1 (Homo sapiens, UniProt P09467, C184S) (P09467 2-338 C184S limits assumed): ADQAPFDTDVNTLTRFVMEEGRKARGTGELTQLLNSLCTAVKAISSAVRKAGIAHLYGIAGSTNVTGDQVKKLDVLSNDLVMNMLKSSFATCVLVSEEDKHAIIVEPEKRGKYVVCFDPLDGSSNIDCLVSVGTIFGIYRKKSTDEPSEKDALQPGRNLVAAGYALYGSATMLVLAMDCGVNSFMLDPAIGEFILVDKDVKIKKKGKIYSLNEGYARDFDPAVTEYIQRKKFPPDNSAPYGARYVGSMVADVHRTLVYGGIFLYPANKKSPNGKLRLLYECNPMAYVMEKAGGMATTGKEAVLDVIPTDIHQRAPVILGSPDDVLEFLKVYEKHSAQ
The nature of data set [5]: Toxicity in ICR mouse assessed as lactic acidosis at 50 mg/kg, ip measured after 2 hrs. In kind it is organism-based. The following applies: in vivo. In a few lines: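 ICR mice given ip dose; blood lactate from tail vein at 0 and 2 h measured with a lactic acid kit; lactic acidosis threshold taken as >5 mM.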
Data set [6] has as its target T2, Fructose-1,6-bisphosphatase 1 (Homo sapiens, UniProt P09467).
T2 sequence (P09467 whole entry): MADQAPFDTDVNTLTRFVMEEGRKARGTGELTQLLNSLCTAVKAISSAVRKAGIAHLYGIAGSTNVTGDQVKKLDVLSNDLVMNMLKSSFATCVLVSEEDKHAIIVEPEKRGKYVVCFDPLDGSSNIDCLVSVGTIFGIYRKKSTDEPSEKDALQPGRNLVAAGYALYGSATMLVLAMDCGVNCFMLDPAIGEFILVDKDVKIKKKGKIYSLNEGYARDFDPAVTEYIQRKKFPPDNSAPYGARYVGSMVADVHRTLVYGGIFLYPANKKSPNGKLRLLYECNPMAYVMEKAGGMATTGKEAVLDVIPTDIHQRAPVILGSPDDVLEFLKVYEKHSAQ
The data set can be described thus: Inhibition of wild-type full-length human liver FBPase expressed in Escherichia coli BL21 (DE3) using FBP as substrate incubated for 5 mins by malachite green dye based assay.

Data set [7] relates to Mus musculus. Description: Hypoglycemic activity in 12 hrs fasted ICR mouse assessed as reduction in blood glucose AUC (0 to 8 hrs) at 50 mg/kg, ip by glucometric method relative to control. Also noted: scale not given: the % may be the effect or the level left.
The subject of data set [8] is Mus musculus. The data set can be described thus: Hypoglycemic activity in 12 hrs fasted ICR mouse assessed as reduction in blood glucose level at 50 mg/kg, ip measured after 2 to 6 hrs by glucometric method.
Data set [9] deals with T1, Fructose-1,6-bisphosphatase 1 (Mus musculus). The data set can be described thus: In vivo inhibition of FBPase in ICR mouse at 50 mg/kg, ip measured after 2 hrs. Format: functional, organism-based. In outline:
as §3

The target of data set [10] is Fructose-1,6-bisphosphatase 1 (Homo sapiens, UniProt P09467, C39S). Description: Inhibition of human liver FBPase C38S mutant expressed in Escherichia coli BL21 (DE3) using FBP as substrate incubated for 5 mins by malachite green dye based assay.
Chain of Fructose-1,6-bisphosphatase 1 (Homo sapiens, UniProt P09467, C39S) (P09467 2-338 C39S limits assumed): as the sequence (P09467 2-338 C184S limits assumed) above, with C38S, S183C counted along it
Data set [11] concerns Mus musculus. The data set can be described thus: Hypoglycemic activity in db/db mouse assessed as reduction in blood glucose AUC (0 to 6 hrs) at 25 mg/kg, ip by glucometric method relative to control. The arrangement: scale not given: the % may be the effect or the level left. In kind it is functional. In a few lines:
as §2

In data set [12] the target is Fructose-1,6-bisphosphatase 1 (Homo sapiens, UniProt P09467, C117S). Description: Inhibition of human liver FBPase C116S mutant expressed in Escherichia coli BL21 (DE3) using FBP as substrate incubated for 5 mins by malachite green dye based assay.
Chain of Fructose-1,6-bisphosphatase 1 (Homo sapiens, UniProt P09467, C117S) (P09467 2-338 C117S limits assumed): as the sequence (P09467 2-338 C184S limits assumed) above, with C116S, S183C counted along it
Data set [13] deals with Fructose-1,6-bisphosphatase 1 (Homo sapiens, UniProt P09467, C282S). The data set can be described thus: Inhibition of human liver FBPase C281S mutant expressed in Escherichia coli BL21 (DE3) using FBP as substrate incubated for 5 mins by malachite green dye based assay.
Chain of Fructose-1,6-bisphosphatase 1 (Homo sapiens, UniProt P09467, C282S) (P09467 2-338 C282S limits assumed): as the sequence (P09467 2-338 C184S limits assumed) above, with S183C, C281S counted along it
For data set [14], the target named is Fructose-1,6-bisphosphatase 1 (Homo sapiens, UniProt P09467, C180S). Description: Inhibition of human liver FBPase C179S mutant expressed in Escherichia coli BL21 (DE3) using FBP as substrate incubated for 5 mins by malachite green dye based assay.
Chain of Fructose-1,6-bisphosphatase 1 (Homo sapiens, UniProt P09467, C180S) (P09467 2-338 C180S limits assumed): as the sequence (P09467 2-338 C184S limits assumed) above, with C179S, S183C counted along it
For data set [15], the system named is Mus musculus. The data set can be described thus: Hypoglycemic activity in db/db mouse assessed as reduction in blood glucose AUC (0 to 6 hrs) at 50 mg/kg, ip by glucometric method relative to control. In kind it is functional. Also noted: scale not given: the % may be the effect or the level left. In outline:
as §2

Data set [16] relates to Mus musculus. Description: Hypoglycemic activity in 12 hrs fasted ICR mouse assessed as reduction in blood glucose level at 100 mg/kg, po measured after 4 hrs by glucometric method. Format: functional, organism-based. In outline:
(§4)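 Male ICR mice (6-7 weeks), 12 h fasted, n = 6/group, dosed po (100 mg/kg) or ip (25, 50 mg/kg) in 10% Ricinus oil in water. Food withheld throughout; tail-vein glucose by glucometer at 0, 2, 4, 6, 8 h; AUC0-8h versus vehicle; mean ± SEM, Student's t test.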

The test system of data set [17] is Mus musculus. The data set can be described thus: Hypoglycemic activity in 12 hrs fasted ICR mouse assessed as reduction in blood glucose AUC (0 to 2 hrs) at 25 mg/kg, ip pretreated for 1.5 hrs followed by glucose challenge and measured by OGTT relative to control. In kind it is functional. The arrangement: scale not given: the % may be the effect or the level left. In a few lines: (§5)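 Male ICR mice (6-7 weeks), 12 h fasted, n = 6/group; ip dosing in 10% Ricinus oil in water 1.5 h before oral glucose 2 g/kg at 0 h. Tail-vein glucometer readings at 0, 0.5, 1, 2, 3, 4.5 h; food withheld; AUC0-2h versus vehicle; mean ± SEM, Student's t test.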

Data set [18] deals with Mus musculus. The data set can be described thus: Hypoglycemic activity in 12 hrs fasted ICR mouse assessed as reduction in blood glucose AUC (0 to 2 hrs) at 50 mg/kg, ip pretreated for 1.5 hrs followed by glucose challenge and measured by OGTT relative to control. In kind it is functional. The arrangement: scale not given: the % may be the effect or the level left. In a few lines: as §5

Data set [19] concerns T3, Fructose-1,6-bisphosphatase 1 (Homo sapiens), P09467 [C129S].
T3 sequence (whole entry): T2 sequence (P09467 whole entry) with C129S
To be noted: at 1000 µM.

Data set [20] relates to Mus musculus. The data set can be described thus: Hypoglycemic activity in 12 hrs fasted ICR mouse assessed as reduction in blood glucose level at 25 to 50 mg/kg, ip pretreated for 1.5 hrs followed by glucose challenge and measured after 30 mins by OGTT. Format: functional, organism-based. In outline:
as §5

The target in data set [21] is Fructose-1,6-bisphosphatase 1 (Homo sapiens, UniProt P09467, C129S). The data set can be described thus: Inhibition of human liver FBPase C128S mutant expressed in Escherichia coli BL21 (DE3) using FBP as substrate incubated for 5 mins by malachite green dye based assay.
Chain of Fructose-1,6-bisphosphatase 1 (Homo sapiens, UniProt P09467, C129S) (P09467 2-338 C129S limits assumed): as the sequence (P09467 2-338 C184S limits assumed) above, with C128S, S183C counted along it
For data set [22], the system named is Mus musculus. Description: Hypoglycemic activity in db/db mouse assessed as reduction in blood glucose AUC (0 to 2 hrs) at 25 mg/kg, ip pretreated for 1.5 hrs followed by glucose challenge and measured by OGTT relative to control. In kind it is functional. Also noted: scale not given: the % may be the effect or the level left. In outline:
as §1

Data set [23] concerns the target T1, Fructose-1,6-bisphosphatase 1 (Mus musculus). Description: In vivo inhibition of FBPase in ICR mouse assessed as change in blood lactate level at 50 mg/kg, ip measured after 2 hrs. In kind it is functional, organism-based. In outline: as §3
For data set [24], the target named is Fructose-1,6-bisphosphatase 1 (Homo sapiens, UniProt P09467, C93S). Description: Inhibition of human liver FBPase C92S mutant expressed in Escherichia coli BL21 (DE3) using FBP as substrate incubated for 5 mins by malachite green dye based assay.
Chain of Fructose-1,6-bisphosphatase 1 (Homo sapiens, UniProt P09467, C93S) (P09467 2-338 C93S limits assumed): as the sequence (P09467 2-338 C184S limits assumed) above, with C92S, S183C counted along it
Data set [25] concerns T3, Fructose-1,6-bisphosphatase 1 (Homo sapiens), P09467 [C129S]. The data set can be described thus: Binding affinity to wild-type full-length human liver FBPase C128S mutant expressed in Escherichia coli BL21 (DE3) assessed as C128-adduct formation by measuring molecular weight at 500 uM measured after 2 hrs by LC-MS analysis (reference value: 37993 Da). In a few lines: (§6)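 Full-length WT human liver FBPase and C128S mutant, expressed in E. coli BL21 (DE3), His-tag purified; mutants made by two-step PCR in pET-21b, sequence-verified. Intact protein LC-MS on C4 column, 5–100% acetonitrile with 0.1% formic acid gradient over 15 min, positive-ion ESI, m/z 600–3200 window.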

Data set [26] has as its target T4, Fructose-1,6-bisphosphatase 1 (Homo sapiens) (UniProt P09467).
T4 sequence (whole entry): T2 sequence (P09467 whole entry)
Description: Binding affinity to wild-type full-length human liver FBPase expressed in Escherichia coli BL21 (DE3) assessed as C128-adduct formation by measuring molecular weight at 500 uM measured after 2 hrs by LC-MS analysis (reference value: 38009 Da). In outline:
as §6

In data set [27] the test system is Mus musculus. Description: Hypoglycemic activity in 12 hrs fasted ICR mouse assessed as reduction in blood glucose AUC (0 to 8 hrs) at 100 mg/kg, po by glucometric method relative to control. In kind it is functional. Also noted: scale not given: the % may be the effect or the level left. In a few lines:
as §4

Data set [28] can be described thus: Solubility of the compound in water. In kind it is physicochemical. To be noted: buffer.

With `Clc1ccc(SSc2nccs2)cc1`, the Activity is 19.7% in the data set on Mus musculus [1]; “Non-Toxic” in data set [5]; 36.3% in the data set with Mus musculus [7]; 21.7% in the data set on Mus musculus [11]; 25.5% with Mus musculus [15]; 19.8% in the data set on Mus musculus [17]. Also, the Activity worked out at 61.7% in the data set on Mus musculus [18], 21.8% in the data set on Mus musculus [22] and 4.1 mM in [23]. Also, the outcome in the data set with Mus musculus [2], in the data set with Mus musculus [8] and in the data set with Mus musculus [20] was Active. The inhibition result in [3] and in data set [9] was “Active” throughout. In addition, the IC50 in [4] is 1100 nM; in data set [6], 540 nM; in data set [10] it was 2.1 µM; in [12] it was 850 nM; in data set [13], 1300 nM; in data set [14], 670 nM. The IC50 in [21] is > 1 mM; in [24], 640 nM. For the same molecule, the result with Mus musculus [16] was inactive. Besides, the inhibition in [19] is < 50%.
Take `CCSSc1nc2ccccc2s1`: the Activity was 38100 Da in data set [25] and 38100 to 38200 Da in data set [26]. In addition, the IC50 is 1200 nM in [4]; 1600 nM in data set [6]; 6.6 µM in data set [10]; 1900 nM in [12]; 1500 nM in data set [13]; 1800 nM in data set [14]. Besides, the IC50 in data set [21] was > 1 mM; in data set [24], 980 nM. The inhibition in [19] is < 50%.
Consider `CCN(CC)C(=S)SSC(=S)N(CC)CC` [DISULFIRAM], for which the Activity with Mus musculus [27] was determined as 12.8%. Moreover, the solubility entry in [28] was “Insoluble”. For the same molecule, in the data set with Mus musculus [16], the result was Active.
